Zone of inhibition data for 18 compounds are collected here from ChEMBL document CHEMBL2021764, “2-Aminothiophenes as building blocks in heterocyclic synthesis: synthesis and antimicrobial evaluation of a new class of pyrido[1,2-a]thieno[3,2-e]pyrimidine, quinoline and pyridin-2-one derivatives” (2012).

What all share (type): functional
One assay relates to Escherichia coli. Description: Antibacterial activity against Escherichia coli 124300 at 1 mg/ml after 24 hrs by agar-well diffusion technique. Particulars: Escherichia coli, 124300, 24 h; read-out: DIZ. In outline: (§1)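 Each bacterial strain (0.1 ml) was spread on nutrient agar, and 4 mm wells were cut with a sterile cork borer. Wells were loaded with test chemical at a final 1 mg ml^-1, then incubated at 37 °C for 24 h. Inhibition zone diameters around the wells were measured, averaged over 3 replicas.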
On the technique in general: A growth-free zone around the sample is the usual read-out of agar diffusion tests.

A further assay has as its system Staphylococcus aureus. The assay is described as follows: Antibacterial activity against Staphylococcus aureus 155554A at 1 mg/ml after 24 hrs by agar-well diffusion technique. Particulars: read-out: DIZ. In outline: as §1
The subject of another assay is Serratia marcescens. Description: Antibacterial activity against Serratia marcescens 155449 at 1 mg/ml after 24 hrs by agar-well diffusion technique. Particulars: Serratia marcescens, 155449, 24 h; read-out: DIZ. In outline:
as §1

The subject of the next assay is Pseudomonas aeruginosa. Description: Antibacterial activity against Pseudomonas aeruginosa 155250A at 1 mg/ml after 24 hrs by agar-well diffusion technique. Conditions: read-out: DIZ. In outline:
as §1

The test system of the next assay is Bacillus subtilis. The assay is described as follows: Antibacterial activity against Bacillus subtilis 154921 at 1 mg/ml after 24 hrs by agar-well diffusion technique. Particulars: Bacillus subtilis, 154921, 24 h; read-out: DIZ. In outline: as §1
The subject of the next assay is Candida albicans. The assay is described as follows: Antifungal activity against Candida albicans 155965 at 1 mg/ml after 48 hrs by agar-well diffusion technique. Particulars: Candida albicans, 155965, 48 h; read-out: DIZ. In outline: (§2)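 Yeast (0.1 ml) was spread on potato dextrose agar, and 4 mm wells were cut with a sterile cork borer. Wells were loaded with test chemical at a final 1 mg ml^-1, then incubated at 25 °C for 48 h. Inhibition zones around the wells were measured, averaged over 3 replicas.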

The next assay has as its system Saccharomyces cerevisiae. Description: Antifungal activity against Saccharomyces cerevisiae 156250 at 1 mg/ml after 48 hrs by agar-well diffusion technique. Particulars: Saccharomyces cerevisiae, 156250, 48 h; read-out: DIZ. In outline:
as §2

Structures are written as SMILES.

Regarding `COc1ccc(-c2c(C#N)c(=N)n3c([nH]c(=O)c4c(-c5ccccc5)csc43)c2C#N)cc1`, the zone of inhibition at 1000 µg/mL in the assay with Escherichia coli came to 3.3 mm; in the assay with Staphylococcus aureus, 0 mm; with Serratia marcescens, 2 mm; in the assay on Pseudomonas aeruginosa, 14 mm; in the assay on Bacillus subtilis it was 2 mm; in the assay on Candida albicans, 0 mm. Also, the zone of inhibition at 1000 µg/mL in the assay with Saccharomyces cerevisiae is 0 mm.

Regarding `N#Cc1c(-c2ccccc2)csc1N`, the zone of inhibition at 1000 µg/mL in the assay with Escherichia coli is 10.6 mm; in the assay on Staphylococcus aureus, 21 mm; in the assay with Serratia marcescens it was 11.3 mm; with Pseudomonas aeruginosa it was 10.6 mm; in the assay with Bacillus subtilis it was 14.6 mm; in the assay on Candida albicans, 18 mm. The zone of inhibition at 1000 µg/mL in the assay with Saccharomyces cerevisiae was found to be 16 mm.

Turning to `N#Cc1c(-c2ccc(Cl)cc2)csc1N`, the zone of inhibition at 1000 µg/mL came to 4 mm in the assay on Escherichia coli; 6.6 mm in the assay on Staphylococcus aureus; 0 mm in the assay with Serratia marcescens; 5 mm in the assay on Pseudomonas aeruginosa; 11 mm with Bacillus subtilis; 2.6 mm with Candida albicans. Moreover, the zone of inhibition at 1000 µg/mL with Saccharomyces cerevisiae is 7 mm.

Regarding `CN(C)/C=C(\C#N)C(=O)Nc1scc(-c2ccccc2)c1C#N`, the zone of inhibition at 1000 µg/mL stood at 4 mm in the assay on Escherichia coli; 0 mm with Staphylococcus aureus; 3.3 mm with Serratia marcescens; 10.8 mm with Pseudomonas aeruginosa; 1.6 mm in the assay with Bacillus subtilis; 4 mm in the assay on Candida albicans. For the same compound, the zone of inhibition at 1000 µg/mL with Saccharomyces cerevisiae was found to be 1.3 mm.

With `N#Cc1c(-c2cccs2)c(C#N)c2[nH]c(=O)c3c(-c4ccccc4)csc3n2c1=N`, the zone of inhibition at 1000 µg/mL was determined as 4 mm in the assay on Escherichia coli; 0 mm with Staphylococcus aureus; 0 mm in the assay on Serratia marcescens; 11.3 mm in the assay on Pseudomonas aeruginosa; 3.3 mm in the assay on Bacillus subtilis; 0 mm with Candida albicans. In addition, the zone of inhibition at 1000 µg/mL in the assay with Saccharomyces cerevisiae worked out at 0 mm.

For `COc1ccc(-c2c(C#N)c(=N)n3c([nH]c(=O)c4c(-c5ccc(Cl)cc5)csc43)c2C#N)cc1`, the zone of inhibition at 1000 µg/mL amounted to 4 mm with Escherichia coli; 0 mm with Staphylococcus aureus; 4 mm with Serratia marcescens; 13.1 mm in the assay on Pseudomonas aeruginosa; 2 mm in the assay on Bacillus subtilis; 0 mm with Candida albicans. The zone of inhibition at 1000 µg/mL in the assay with Saccharomyces cerevisiae is 0 mm.

For `N#Cc1c(-c2cccs2)c(C#N)c2[nH]c(=O)c3c(-c4ccc(Cl)cc4)csc3n2c1=N`, the zone of inhibition at 1000 µg/mL in the assay on Escherichia coli was 4 mm; in the assay on Staphylococcus aureus, 0 mm; in the assay on Serratia marcescens, 2.6 mm; in the assay on Pseudomonas aeruginosa, 10.6 mm; with Bacillus subtilis, 2 mm; with Candida albicans it was 12 mm. Moreover, in the assay with Saccharomyces cerevisiae, the zone of inhibition at 1000 µg/mL came to 0 mm.

On to `N#Cc1cc(C#N)c2[nH]c(=O)c3c(-c4ccccc4)csc3n2c1=N`, for which the zone of inhibition at 1000 µg/mL in the assay with Escherichia coli worked out at 4 mm; in the assay with Staphylococcus aureus, 0 mm; with Serratia marcescens, 6.6 mm; in the assay with Pseudomonas aeruginosa, 9 mm; with Bacillus subtilis it was 2 mm; in the assay with Candida albicans, 2.6 mm. The zone of inhibition at 1000 µg/mL with Saccharomyces cerevisiae was 1.3 mm.

Turning to `N#Cc1cc(C#N)c2[nH]c(=O)c3c(-c4ccc(Cl)cc4)csc3n2c1=N`, the zone of inhibition at 1000 µg/mL came out at 2 mm in the assay with Escherichia coli; 2.6 mm in the assay on Staphylococcus aureus; 3.3 mm in the assay on Serratia marcescens; 8 mm in the assay on Pseudomonas aeruginosa; 6 mm in the assay on Bacillus subtilis; 0 mm in the assay on Candida albicans. Besides, in the assay with Saccharomyces cerevisiae, the zone of inhibition at 1000 µg/mL amounted to 0 mm.

Consider `N#Cc1c(-c2ccccc2)csc1NC(=O)c1cc2ccccc2[nH]c1=O`, for which the zone of inhibition at 1000 µg/mL was found to be 8.6 mm in the assay on Escherichia coli; 12 mm with Staphylococcus aureus; 6 mm in the assay on Serratia marcescens; 10 mm in the assay with Pseudomonas aeruginosa; 11 mm in the assay on Bacillus subtilis; 16 mm in the assay on Candida albicans. For the same compound, the zone of inhibition at 1000 µg/mL in the assay on Saccharomyces cerevisiae is 14 mm.

In the case of `N#Cc1c(-c2ccc(Cl)cc2)csc1NC(=O)c1cc2ccccc2[nH]c1=O`, the zone of inhibition at 1000 µg/mL stood at 8 mm in the assay with Escherichia coli, 8 mm in the assay with Staphylococcus aureus, 11 mm in the assay on Pseudomonas aeruginosa and 10.5 mm with Bacillus subtilis.

In the case of `CCOC(=O)c1sc(NC(=O)/C(C#N)=N/Nc2ccccc2)c(C#N)c1C`, the zone of inhibition at 1000 µg/mL in the assay on Escherichia coli stood at 0 mm; with Staphylococcus aureus, 14 mm; in the assay on Serratia marcescens, 2.6 mm; with Pseudomonas aeruginosa it was 6 mm; in the assay with Bacillus subtilis, 13 mm; in the assay on Candida albicans it was 0 mm. Besides, the zone of inhibition at 1000 µg/mL in the assay on Saccharomyces cerevisiae turned out to be 0 mm.

In the case of `N#CCC(=O)Nc1scc(-c2ccccc2)c1C#N`, the zone of inhibition at 1000 µg/mL in the assay on Escherichia coli worked out at 4 mm; with Staphylococcus aureus, 0 mm; with Serratia marcescens, 2 mm; in the assay with Pseudomonas aeruginosa it was 4 mm; with Bacillus subtilis it was 2 mm; with Candida albicans, 4 mm. Besides, the zone of inhibition at 1000 µg/mL in the assay with Saccharomyces cerevisiae came out at 2.6 mm.

Turning to `N#CCC(=O)Nc1scc(-c2ccc(Cl)cc2)c1C#N`, the zone of inhibition at 1000 µg/mL in the assay with Escherichia coli was 4 mm; in the assay with Staphylococcus aureus, 0 mm; with Serratia marcescens, 1.3 mm; with Pseudomonas aeruginosa it was 4 mm; in the assay with Bacillus subtilis, 4.6 mm; with Candida albicans, 0 mm. The zone of inhibition at 1000 µg/mL with Saccharomyces cerevisiae amounted to 3 mm.

`CCOC(=O)c1sc(NC(=O)CC#N)c(C#N)c1C`: the zone of inhibition at 1000 µg/mL with Escherichia coli was found to be 7 mm; with Bacillus subtilis, 7 mm; in the assay with Candida albicans it was 0 mm; in the assay on Saccharomyces cerevisiae, 0 mm.

In the case of `CN(C)/C=C(\C#N)C(=O)Nc1scc(-c2ccc(Cl)cc2)c1C#N`, the zone of inhibition at 1000 µg/mL was 4 mm in the assay with Escherichia coli; 0 mm in the assay with Staphylococcus aureus; 7 mm in the assay with Serratia marcescens; 4 mm in the assay with Pseudomonas aeruginosa; 1 mm in the assay on Bacillus subtilis; 0 mm with Candida albicans. Besides, the zone of inhibition at 1000 µg/mL in the assay with Saccharomyces cerevisiae worked out at 1.3 mm.

On to `N#Cc1c(-c2ccc([N+](=O)[O-])cc2)c(C#N)c2[nH]c(=O)c3c(-c4ccccc4)csc3n2c1=N`, for which the zone of inhibition at 1000 µg/mL amounted to 4 mm in the assay on Escherichia coli; 0 mm in the assay on Staphylococcus aureus; 4.6 mm in the assay with Serratia marcescens; 2 mm in the assay with Bacillus subtilis; 0 mm with Candida albicans; 0 mm in the assay with Saccharomyces cerevisiae.

For `N#Cc1c(-c2ccc(Cl)cc2)c(C#N)c2[nH]c(=O)c3c(-c4ccccc4)csc3n2c1=N`, the zone of inhibition at 1000 µg/mL is 4.6 mm in the assay on Escherichia coli; 0 mm with Staphylococcus aureus; 3.3 mm in the assay on Serratia marcescens; 1.6 mm in the assay with Bacillus subtilis; 0 mm in the assay with Candida albicans; 1.3 mm in the assay on Saccharomyces cerevisiae.
